Data reported in the RNAGym collection of RNA variant scans (doi:10.1002/anie.201605470).

B1: Osa-1-4 twister ribozyme (parent)
chain: CCGCCUAACACUGCCAAUGCCGGUCCCAAGCCCGGAUAAAAGUGGAGGGGGCGG

Variants of: B1
Assay: self-cleavage, relative activity (ratio to wild type); higher = more cleavage; co-transcriptional
In short: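 For each read, cleavage status was taken from whether upstream sequence was present. The reads came from an Oryza sativa twister ribozyme of 54 nucleotides, whose DNA template was synthesised with 97 % wild-type base and 1 % of each other base at the 48 positions downstream of the cleavage site. The template was transcribed in vitro at 37 °C for 2 h with co-transcriptional self-cleavage, and the RNA was reverse-transcribed using a template-switching oligonucleotide, PCR-amplified and deep-sequenced. Relative activity is the fraction cleaved normalised to wild type.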

First: CCGCCUGACACUGCCAAUGCCGGUCCCAAGCCCGGAUAAAAGUGGUGGGGGCGG
Second: CCGCCUUACACUGCCAAUGCCGGUCCCAAGCCCGGAUAAAAGUGGUGGGGGCGG
The self-cleavage of the first is higher: 0.07 for the first, 0.04 for the second.

Compared with CCGCCUACCACUGCCAAUGCCGGUCCCAAGCCCGGAUAAAAGUGGUGGGGGCGG, CCGCCUAGCACUGCCAAUGCCGGUCCCAAGCCCGGAUAAAAGUGGUGGGGGCGG is higher in self-cleavage: 0.03 for the first, 0.08 for the second.

Compared with CCGCCUAUCACUGCCAAUGCCGGUCCCAAGCCCGGAUAAAAGUGGUGGGGGCGG, CCGCCUAAAACUGCCAAUGCCGGUCCCAAGCCCGGAUAAAAGUGGUGGGGGCGG is lower in self-cleavage: 0.07 for the first, 0.02 for the second.

Compared with CCGCCUAAGACUGCCAAUGCCGGUCCCAAGCCCGGAUAAAAGUGGUGGGGGCGG, CCGCCUAAUACUGCCAAUGCCGGUCCCAAGCCCGGAUAAAAGUGGUGGGGGCGG is lower in self-cleavage: 0.06 for the first, 0.04 for the second.

First: CCGCCUAACAAUGCCAAUGCCGGUCCCAAGCCCGGAUAAAAGUGGUGGGGGCGG
Second: CCGCCUAACAGUGCCAAUGCCGGUCCCAAGCCCGGAUAAAAGUGGUGGGGGCGG
The self-cleavage of the first is higher: 0.06 for the first, 0.05 for the second.

Going from CCGCCUAACAUUGCCAAUGCCGGUCCCAAGCCCGGAUAAAAGUGGUGGGGGCGG to CCGCCUAACACUGACAAUGCCGGUCCCAAGCCCGGAUAAAAGUGGUGGGGGCGG, the self-cleavage falls from 0.08 to 0.03.

Going from CCGCCUAACACUGGCAAUGCCGGUCCCAAGCCCGGAUAAAAGUGGUGGGGGCGG to CCGCCUAACACUGUCAAUGCCGGUCCCAAGCCCGGAUAAAAGUGGUGGGGGCGG, the self-cleavage rises from 0.03 to 0.06.

First: CCGCCUAACACUGCAAAUGCCGGUCCCAAGCCCGGAUAAAAGUGGUGGGGGCGG
Second: CCGCCUAACACUGCGAAUGCCGGUCCCAAGCCCGGAUAAAAGUGGUGGGGGCGG
The self-cleavage of the first is lower: 0.05 for the first, 0.08 for the second.

CCGCCUAACACUGCUAAUGCCGGUCCCAAGCCCGGAUAAAAGUGGUGGGGGCGG and CCGCCUAACACUGCCAAUGACGGUCCCAAGCCCGGAUAAAAGUGGUGGGGGCGG are the same in self-cleavage: 0.06 for the first, 0.06 for the second.

Compared with CCGCCUAACACUGCCAAUGGCGGUCCCAAGCCCGGAUAAAAGUGGUGGGGGCGG, CCGCCUAACACUGCCAAUGUCGGUCCCAAGCCCGGAUAAAAGUGGUGGGGGCGG is higher in self-cleavage: 0.05 for the first, 0.1 for the second.

First: CCGCCUAACACUGCCAAUGCAGGUCCCAAGCCCGGAUAAAAGUGGUGGGGGCGG
Second: CCGCCUAACACUGCCAAUGCGGGUCCCAAGCCCGGAUAAAAGUGGUGGGGGCGG
The self-cleavage of the first is higher: 0.07 for the first, 0.02 for the second.

Going from CCGCCUAACACUGCCAAUGCUGGUCCCAAGCCCGGAUAAAAGUGGUGGGGGCGG to CCGCCUAACACUGCCAAUGCCGGUACCAAGCCCGGAUAAAAGUGGUGGGGGCGG, the self-cleavage falls from 0.06 to 0.03.

First: CCGCCUAACACUGCCAAUGCCGGUGCCAAGCCCGGAUAAAAGUGGUGGGGGCGG
Second: CCGCCUAACACUGCCAAUGCCGGUUCCAAGCCCGGAUAAAAGUGGUGGGGGCGG
The self-cleavage of the first is lower: 0.04 for the first, 0.06 for the second.

First: CCGCCUAACACUGCCAAUGCCGGUCACAAGCCCGGAUAAAAGUGGUGGGGGCGG
Second: CCGCCUAACACUGCCAAUGCCGGUCGCAAGCCCGGAUAAAAGUGGUGGGGGCGG
The self-cleavage of the first is lower: 0.02 for the first, 0.03 for the second.

Compared with CCGCCUAACACUGCCAAUGCCGGUCUCAAGCCCGGAUAAAAGUGGUGGGGGCGG, CCGCCUAACACUGCCAAUGCCGGUCCAAAGCCCGGAUAAAAGUGGUGGGGGCGG is lower in self-cleavage: 0.06 for the first, 0.04 for the second.

Going from CCGCCUAACACUGCCAAUGCCGGUCCGAAGCCCGGAUAAAAGUGGUGGGGGCGG to CCGCCUAACACUGCCAAUGCCGGUCCUAAGCCCGGAUAAAAGUGGUGGGGGCGG, the self-cleavage rises from 0.03 to 0.06.

Compared with CCGCCUAACACUGCCAAUGCCGGUCCCAAGACCGGAUAAAAGUGGUGGGGGCGG, CCGCCUAACACUGCCAAUGCCGGUCCCAAGGCCGGAUAAAAGUGGUGGGGGCGG is higher in self-cleavage: 0.02 for the first, 0.04 for the second.

Going from CCGCCUAACACUGCCAAUGCCGGUCCCAAGUCCGGAUAAAAGUGGUGGGGGCGG to CCGCCUAACACUGCCAAUGCCGGUCCCAAGCACGGAUAAAAGUGGUGGGGGCGG, the self-cleavage falls from 0.04 to 0.03.

CCGCCUAACACUGCCAAUGCCGGUCCCAAGCGCGGAUAAAAGUGGUGGGGGCGG and CCGCCUAACACUGCCAAUGCCGGUCCCAAGCUCGGAUAAAAGUGGUGGGGGCGG are the same in self-cleavage: 0.05 for the first, 0.05 for the second.

Going from CCGCCUAACACUGCCAAUGCCGGUCCCAAGCCAGGAUAAAAGUGGUGGGGGCGG to CCGCCUAACACUGCCAAUGCCGGUCCCAAGCCGGGAUAAAAGUGGUGGGGGCGG, the self-cleavage falls from 0.05 to 0.03.

First: CCGCCUAACACUGCCAAUGCCGGUCCCAAGCCUGGAUAAAAGUGGUGGGGGCGG
Second: CCGCCUAACACUGCCAAUGCCGGUCCCAAGCCCGGAUAAAAGUGGUGGGGGAGG
The self-cleavage of the first is lower: 0.06 for the first, 0.1 for the second.

Compared with CCGCCUAACACUGCCAAUGCCGGUCCCAAGCCCGGAUAAAAGUGGUGGGGGGGG, CCGCCUAACACUGCCAAUGCCGGUCCCAAGCCCGGAUAAAAGUGGUGGGGGUGG is lower in self-cleavage: 0.12 for the first, 0.09 for the second.

Compared with CCGCCUAACACUACCAAUGCCGGUCCCAAGCCCGGAUAAAAGUGGUGGGGGCGG, CCGCCUAACACUCCCAAUGCCGGUCCCAAGCCCGGAUAAAAGUGGUGGGGGCGG is lower in self-cleavage: 0.03 for the first, 0.02 for the second.

First: CCGCCUAACACUUCCAAUGCCGGUCCCAAGCCCGGAUAAAAGUGGUGGGGGCGG
Second: CCGCCUAACACUGCCAAUACCGGUCCCAAGCCCGGAUAAAAGUGGUGGGGGCGG
The self-cleavage of the first is lower: 0.01 for the first, 0.06 for the second.
